# Measured values taken from ChEMBL document CHEMBL1821604, “Anticancer activity and cDNA microarray studies of a (RS)-1,2,3,5-tetrahydro-4,1-benzoxazepine-3-yl]-6-chloro-9H-purine, and an acyclic (RS)-O,N-acetalic 6-chloro-7H-purine” (Eur J Med Chem, 2011).
# Legend:
# Format in all cases: functional
# MCF7 [1] = assay: Upregulation of CR595826 gene expression in human MCF7 cells at IC50 after 48 hrs by cDNA microarray technique relative to control
# MCF7 [2] = assay: Down regulation of KIAA1533 gene expression in human MCF7 cells at IC50 after 48 hrs by cDNA microarray technique relative to control
# Summary of the method: (§1)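 Cells (8 × 10⁶) were cultured in DMEM with 10% heat-inactivated FBS at 37 °C under 5% CO₂. They were exposed for 48 h to compound at its IC₅₀, with DMSO-treated parallel cultures as controls (final DMSO ≤0.1% v/v). Total RNA was isolated by trizol/chloroform phase separation, RNeasy column cleanup and on-column DNase, then quantified by OD260/OD280. Expression was profiled by cDNA microarray relative to control.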
# MCF7 [3] = assay: Down regulation of C1orf131 gene expression in human MCF7 cells at IC50 after 48 hrs by cDNA microarray technique relative to control
# Summary of the method: (§2)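 8 × 10⁶ cells exposed 48 h to compound at its IC50 concentration; total RNA isolated with trizol/chloroform and RNeasy columns including on-column DNase step; RNA quantified by OD 260/280; DMSO-treated cultures as control.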
# MCF7 [4] = assay: Down regulation of IL1F9 gene expression in human MCF7 cells at IC50 after 48 hrs by cDNA microarray technique relative to control; summary of the method: as §1
# HT-29 [5] = assay: Upregulation of TREM4 gene expression in human HT-29 cells at IC50 after 48 hrs by cDNA microarray technique relative to control
# HT-29 [6] = assay: Down regulation of SLC28A2 gene expression in human HT-29 cells at IC50 after 48 hrs by cDNA microarray technique relative to control
# HT-29 [7] = assay: Upregulation of COL3A1 gene expression in human HT-29 cells at IC50 after 48 hrs by cDNA microarray technique relative to control
# MCF7 [8] = assay: Down regulation of C20orf54 gene expression in human MCF7 cells at IC50 after 48 hrs by cDNA microarray technique relative to control; summary of the method: as §2
# MCF7 [9] = assay: Upregulation of MGC2474 gene expression in human MCF7 cells at IC50 after 48 hrs by cDNA microarray technique relative to control
# MCF7 [10] = assay: Down regulation of PCDH20 gene expression in human MCF7 cells at IC50 after 48 hrs by cDNA microarray technique relative to control
# MCF7 [11] = assay: Down regulation of P53AIP1 gene expression in human MCF7 cells at IC50 after 48 hrs by cDNA microarray technique relative to control
# HT-29 [12] = assay: Down regulation of MGC35130 gene expression in human HT-29 cells at IC50 after 48 hrs by cDNA microarray technique relative to control
# MCF7 [13] = assay: Upregulation of ROS1 gene expression in human MCF7 cells at IC50 after 48 hrs by cDNA microarray technique relative to control
# MCF7 [14] = assay: Down regulation of AF147723 gene expression in human MCF7 cells at IC50 after 48 hrs by cDNA microarray technique relative to control; summary of the method: as §2
# HT-29 [15] = assay: Down regulation of RAB3D gene expression in human HT-29 cells at IC50 after 48 hrs by cDNA microarray technique relative to control
# HT-29 [16] = assay: Down regulation of VPS18 gene expression in human HT-29 cells at IC50 after 48 hrs by cDNA microarray technique relative to control
# HT-29 [17] = assay: Down regulation of HBZ gene expression in human HT-29 cells at IC50 after 48 hrs by cDNA microarray technique relative to control; summary of the method: as §1
# MCF7 [18] = assay: Down regulation of PARP9 gene expression in human MCF7 cells at IC50 after 48 hrs by cDNA microarray technique relative to control
# MCF7 [19] = assay: Down regulation of TSGA10 gene expression in human MCF7 cells at IC50 after 48 hrs by cDNA microarray technique relative to control
# MCF7 [20] = assay: Upregulation of GABARAPL1 gene expression in human MCF7 cells at IC50 after 48 hrs by cDNA microarray technique relative to control
# MCF7 [21] = assay: Upregulation of MRPL49 gene expression in human MCF7 cells at IC50 after 48 hrs by cDNA microarray technique relative to control
# HT-29 [22] = assay: Down regulation of RHOV gene expression in human HT-29 cells at IC50 after 48 hrs by cDNA microarray technique relative to control
# Summary of the method: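 HT-29 cells were grown in DMEM with 10% heat-inactivated FBS at 37 °C under 5% CO2. Cultures of 8 × 10⁶ cells were treated for 48 h; controls got DMSO at ≤0.1% v/v final. Cells were detached with PBS-EDTA and total RNA was extracted with trizol/chloroform and RNeasy columns with on-column DNase. RNA was quantified by OD 260/280 before cDNA microarray comparison with control.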
# HT-29 [23] = assay: Upregulation of LAMP3 gene expression in human HT-29 cells at IC50 after 48 hrs by cDNA microarray technique relative to control
# MCF7 [24] = assay: Upregulation of ATP12A gene expression in human MCF7 cells at IC50 after 48 hrs by cDNA microarray technique relative to control
# MCF7 [25] = assay: Down regulation of TAS2R40 gene expression in human MCF7 cells at IC50 after 48 hrs by cDNA microarray technique relative to control
# HT-29 [26] = assay: Upregulation of UNC5B gene expression in human HT-29 cells at IC50 after 48 hrs by cDNA microarray technique relative to control
# HT-29 [27] = assay: Down regulation of ANP32C gene expression in human HT-29 cells at IC50 after 48 hrs by cDNA microarray technique relative to control; summary of the method: as §2
# MCF7 [28] = assay: Down regulation of FBXL7 gene expression in human MCF7 cells at IC50 after 48 hrs by cDNA microarray technique relative to control; summary of the method: as §1
# HT-29 [29] = assay: Upregulation of EGLN3 gene expression in human HT-29 cells at IC50 after 48 hrs by cDNA microarray technique relative to control
# HT-29 [30] = assay: Down regulation of FLJ23436 gene expression in human HT-29 cells at IC50 after 48 hrs by cDNA microarray technique relative to control; summary of the method: as §1
# HT-29 [31] = assay: Down regulation of ACCN5 gene expression in human HT-29 cells at IC50 after 48 hrs by cDNA microarray technique relative to control; summary of the method: as §2
# HT-29 [32] = assay: Down regulation of ARL10B gene expression in human HT-29 cells at IC50 after 48 hrs by cDNA microarray technique relative to control; summary of the method: as §2
# HT-29 [33] = assay: Down regulation of RALGDS gene expression in human HT-29 cells at IC50 after 48 hrs by cDNA microarray technique relative to control
# MCF7 [34] = assay: Down regulation of LTBP2 gene expression in human MCF7 cells at IC50 after 48 hrs by cDNA microarray technique relative to control
# HT-29 [35] = assay: Down regulation of SOCS4 gene expression in human HT-29 cells at IC50 after 48 hrs by cDNA microarray technique relative to control
smiles,measurement,setting,value
COC(CN(c1ccccc1CO)S(=O)(=O)c1ccccc1[N+](=O)[O-])n1cnc2ncnc(Cl)c21 (racemic),fold change (FC),MCF7 [1],2.04
same,fold change (FC),MCF7 [2],-2.09
same,fold change (FC),MCF7 [3],-2.26
same,fold change (FC),MCF7 [4],-2.17
same,fold change (FC),HT-29 [5],2.27
same,fold change (FC),HT-29 [6],-3.32
same,fold change (FC),HT-29 [7],4.72
same,fold change (FC),MCF7 [8],-2.14
same,fold change (FC),MCF7 [9],2.23
same,fold change (FC),MCF7 [10],-2.01
same,fold change (FC),MCF7 [11],-2.4
same,fold change (FC),HT-29 [12],-2.05
same,fold change (FC),MCF7 [13],2.59
same,fold change (FC),MCF7 [14],-2.66
same,fold change (FC),HT-29 [15],-2.24
O=C(OCC1c2ccccc2-c2ccccc21)N1CC(n2cnc3c(Cl)ncnc32)OCc2ccccc21 (racemic),fold change (FC),HT-29 [16],-2.04
same,fold change (FC),HT-29 [17],-2.84
same,fold change (FC),MCF7 [18],-3.23
same,fold change (FC),MCF7 [19],-3.3
same,fold change (FC),MCF7 [20],2.07
same,fold change (FC),MCF7 [21],3.12
same,fold change (FC),HT-29 [22],-2.07
same,fold change (FC),HT-29 [23],2.91
same,fold change (FC),MCF7 [24],2.05
same,fold change (FC),MCF7 [25],-2.85
same,fold change (FC),HT-29 [26],2.42
same,fold change (FC),HT-29 [27],-2.81
same,fold change (FC),MCF7 [28],-2.86
same,fold change (FC),HT-29 [29],2.14
same,fold change (FC),HT-29 [30],-2.2
same,fold change (FC),HT-29 [31],-2.98
same,fold change (FC),HT-29 [32],-2.27
same,fold change (FC),HT-29 [33],-2.01
same,fold change (FC),MCF7 [34],-3.28
same,fold change (FC),HT-29 [35],-2
